Experiments:
[1] = folding enthalpy; higher = less favourable; fluorescence melt of hairpins on a sequencing array, two-state fit; settings: sodium 0.088 M
Method in brief: (§1)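 Folding enthalpy and melting temperature come from bootstrapped two-state fits to Cy3 fluorescence of library hairpins carrying annealed Cy3 and quencher oligos on a sequenced MiSeq flow cell. Imaging was done in 50 mM Na-HEPES pH 8.0, 25 mM NaCl, stepping by 2.5 °C up to 60 °C, and signals were normalised to pre-quench Cy3 and to control constructs. Results of four replicates were combined by inverse variance, and fitted temperatures were raised by 9.35 °C to match UV melts.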

[2] = melting temperature; fluorescence melt of hairpins on a sequencing array, two-state fit, raised by 9.35 °C to match UV melts; settings: sodium 0.088 M
Method in brief: as §1

Sequence | folding enthalpy [1] | Tm [2]
GATCAGCACTCTGATC ((((((....)))))) | -30.8 kcal/mol | 49.9 °C
GTTGTCGAAAGACTAAC ((((((....))).))) | -16.9 kcal/mol | 38 °C
GCGCACGAAAGTGATCGC ((((((....)))..))) | -24.8 kcal/mol | 49.6 °C
GAATATGGAAACATATTC (((((((....))))))) | -35.1 kcal/mol | 48.1 °C
GCGACTTTTCGC ((((....)))) | -21.6 kcal/mol | 49 °C
GTCTCCGAAAGGACGGAC ((((((....)))..))) | -15.7 kcal/mol | 35.7 °C
GGTGCTGGAAACAGCGCC ((.((((....)))).)) | -34.3 kcal/mol | 64.9 °C
GCATCGCGAAAGCGACGC ((.((((....)))).)) | -21.4 kcal/mol | 63.9 °C
GATCATCACATGATC ((((((...)))))) | -36.7 kcal/mol | 49.1 °C
GCATAGCGAAAGCTTTGC (((.(((....))).))) | -41.9 kcal/mol | 53.4 °C
GACGGGAAACCGTC (((((....))))) | -29 kcal/mol | 58.6 °C
GACTGAGGAAACTTGGTC (((..((....))..))) | -15.7 kcal/mol | 32.7 °C
GCGCTGCGAAAGCTGAGC ((.(.((....)).).)) | -21.2 kcal/mol | 57.6 °C
GCCCTGGGAAACTGGGGC ((((..(....)..)))) | -38 kcal/mol | 51.5 °C
GTTTACGAAAGTAAAC ((((((....)))))) | -28.3 kcal/mol | 57.3 °C
GGTGTTACGAAAGTAACC (((..(((....)))))) | -13.8 kcal/mol | 45.2 °C
GTACGCGAAAGCGGGTAC ((((((....)))..))) | -10.6 kcal/mol | 38.7 °C
GGGGGGGGAAACCCCTCC ((.((((....)))).)) | -17.5 kcal/mol | 60.9 °C
GCATCGACGAAAGTCTGC (((..(((....)))))) | -15.8 kcal/mol | 33.6 °C
GTGGTCGAAAGACCGCAC ((((((....)))..))) | -11.6 kcal/mol | 55.6 °C
GAAACGGGAAACCGTTCC (.(((((....))))).) | -14.6 kcal/mol | 39.4 °C
GGTTTCGAAAGAACAACC ((((((....)))..))) | -13 kcal/mol | 30.4 °C
GTGCCGGGAAACCGGTGC (..((((....))))..) | -19.4 kcal/mol | 52.7 °C

Sequence | folding enthalpy [1] | Tm [2]
GTGTCCGGAAACGAACAC ((((.((....)).)))) | -32.5 kcal/mol | 45.4 °C
CTTCTGAAAAGAAG (((((....))))) | -14.7 kcal/mol | 43.3 °C
GATCGGGCGCCGATC ((((((...)))))) | -46.3 kcal/mol | 55 °C
GGGCTATCGAAAGATCCC (((..(((....)))))) | -22 kcal/mol | 31.9 °C
GCGAAGCGAAAGCGTGGC ((.(.((....)).).)) | -10.5 kcal/mol | 47.3 °C
GGGGGAACGAAAGTTCCC (((..(((....)))))) | -8.07 kcal/mol | 64.3 °C
GCCCGGCGAAAGCCGCGC ((.((((....)))).)) | -17.4 kcal/mol | 60.1 °C
GCGTACCGAAAGGTCCGC (((.(((....))).))) | -49.9 kcal/mol | 58.2 °C
GTTATTGAAAAATAAC ((((((....)))))) | -25 kcal/mol | 37.5 °C
GTGGACGGAAACGTTCAC (((.(((....))).))) | -42.2 kcal/mol | 55 °C
GCGGAGGGAAACCTCTGC ((.((((....)))).)) | -40.3 kcal/mol | 58.2 °C
GACAGCGAAAGCTATGTC ((((((....)))..))) | -19.1 kcal/mol | 43.5 °C
GATCCGCGTCCGGATC ((((((....)))))) | -41.8 kcal/mol | 57.6 °C
GAACGGCGAAAGCCCTTC (((.(((....))).))) | -12.4 kcal/mol | 32.8 °C
GGGAACGAAAGTTTCCCC ((((((....)))..))) | -19.9 kcal/mol | 53.5 °C
GGAAACGAAAGTTGTCC ((((((....))).))) | -18.2 kcal/mol | 31.5 °C
GTGCTCGAAAGAGCCCAC ((((((....)))..))) | -8.93 kcal/mol | 35.8 °C
GGCTGTCGAAAGACGCC (((.(((....)))))) | -31.2 kcal/mol | 61.1 °C
GGGCTAACGAAAGTTCCC (((..(((....)))))) | -16.7 kcal/mol | 34.9 °C
GCGTCGGGAAACCGACAC (.(((((....))))).) | -11.2 kcal/mol | 48.1 °C
GATGGCGAAAGCCTCATC ((((((....)))..))) | -8.85 kcal/mol | 30.7 °C
GTTTAGGGAAACCTAAGC (.(((((....))))).) | -21.8 kcal/mol | 33.8 °C
GGTACCCGAAAGGGAACC (((.(((....))).))) | -26.8 kcal/mol | 59.7 °C
